This note sets out measurements from ChEMBL document CHEMBL1141179 (J Med Chem, 2005).

For assay [1], the target named is Somatostatin receptor type 2 (Homo sapiens, UniProt P30874). Put plainly: Inhibition of 125I-[Leu8,D-Trp22,Tyr25]SRIF-28 binding to human somatostatin receptor type 2. The method, boiled down: (§1)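 Human sst2 or sst3 receptor stably expressed in CCL39 cells. 20 µm cryostat sections of cell membrane pellets were used for autoradiographic binding. IC50 (nM) came from competitive displacement. Values are mean ± SEM when N ≥ 3; otherwise mean with single values.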
Chain of Somatostatin receptor type 2 (P30874 whole entry): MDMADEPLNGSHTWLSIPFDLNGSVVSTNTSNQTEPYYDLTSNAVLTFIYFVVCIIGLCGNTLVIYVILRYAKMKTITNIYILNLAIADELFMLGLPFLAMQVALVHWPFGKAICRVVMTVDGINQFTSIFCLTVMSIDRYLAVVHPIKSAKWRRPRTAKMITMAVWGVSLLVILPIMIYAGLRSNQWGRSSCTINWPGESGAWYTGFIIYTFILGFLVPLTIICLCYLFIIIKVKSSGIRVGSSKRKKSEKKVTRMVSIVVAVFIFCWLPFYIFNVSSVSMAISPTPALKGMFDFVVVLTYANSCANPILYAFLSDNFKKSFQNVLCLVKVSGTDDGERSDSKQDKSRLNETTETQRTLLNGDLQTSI

Assay [2] deals with Somatostatin receptor type 3 (Homo sapiens, UniProt P32745). Put plainly: Inhibition of 125I-[Leu8,D-Trp22,Tyr25]SRIF-28 binding to human somatostatin receptor type 3. The method, boiled down:
as §1

The target of assay [3] is Somatostatin receptor type 4 (Homo sapiens, UniProt P31391). Put plainly: Inhibition of 125I-[Leu8,D-Trp22,Tyr25]SRIF-28 binding to human somatostatin receptor type 4.
Chain of Somatostatin receptor type 4 (P31391 whole entry): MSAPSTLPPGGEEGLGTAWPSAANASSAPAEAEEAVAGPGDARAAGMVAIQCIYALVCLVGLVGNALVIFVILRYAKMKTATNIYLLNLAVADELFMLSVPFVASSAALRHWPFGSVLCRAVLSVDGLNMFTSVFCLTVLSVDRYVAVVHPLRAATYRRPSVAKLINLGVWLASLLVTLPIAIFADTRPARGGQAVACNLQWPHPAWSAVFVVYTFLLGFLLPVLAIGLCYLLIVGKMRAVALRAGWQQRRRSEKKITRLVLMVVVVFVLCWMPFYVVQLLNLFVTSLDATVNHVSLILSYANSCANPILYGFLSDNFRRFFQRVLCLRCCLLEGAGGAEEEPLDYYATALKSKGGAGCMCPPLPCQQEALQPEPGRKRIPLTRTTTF
Assay [4] concerns the target Somatostatin receptor type 5 (Homo sapiens, UniProt P35346). As to the kind of experiment: Inhibition of 125I-[Leu8,D-Trp22,Tyr25]SRIF-28 binding to human somatostatin receptor type 5. The method, boiled down:
(§2)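 Human sst1 or sst5 receptor stably expressed in CHO-K1 cells. 20 µm cryostat sections of cell membrane pellets were used for receptor autoradiography. IC50 (nM) came from competitive radioligand displacement. Values are mean ± SEM when N ≥ 3; otherwise mean with single values.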

Assay [5] has as its target Somatostatin receptor type 1 (Homo sapiens, UniProt P30872). Put plainly: Inhibition of 125I-[Leu8,D-Trp22,Tyr25]SRIF-28 binding to human somatostatin receptor type 1. The method, boiled down: as §2

Chain of Somatostatin receptor type 5 (P35346 whole entry): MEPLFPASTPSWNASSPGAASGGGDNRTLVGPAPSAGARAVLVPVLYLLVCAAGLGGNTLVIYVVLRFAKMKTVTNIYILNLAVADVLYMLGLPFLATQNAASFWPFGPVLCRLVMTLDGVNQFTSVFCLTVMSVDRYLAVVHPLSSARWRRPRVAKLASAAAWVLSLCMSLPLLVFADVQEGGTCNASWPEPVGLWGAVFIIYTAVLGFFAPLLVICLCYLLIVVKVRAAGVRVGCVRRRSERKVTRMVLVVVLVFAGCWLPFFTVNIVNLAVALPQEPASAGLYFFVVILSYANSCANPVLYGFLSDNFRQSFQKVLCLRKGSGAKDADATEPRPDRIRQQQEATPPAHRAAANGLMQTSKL
Chain of Somatostatin receptor type 3 (P32745 whole entry): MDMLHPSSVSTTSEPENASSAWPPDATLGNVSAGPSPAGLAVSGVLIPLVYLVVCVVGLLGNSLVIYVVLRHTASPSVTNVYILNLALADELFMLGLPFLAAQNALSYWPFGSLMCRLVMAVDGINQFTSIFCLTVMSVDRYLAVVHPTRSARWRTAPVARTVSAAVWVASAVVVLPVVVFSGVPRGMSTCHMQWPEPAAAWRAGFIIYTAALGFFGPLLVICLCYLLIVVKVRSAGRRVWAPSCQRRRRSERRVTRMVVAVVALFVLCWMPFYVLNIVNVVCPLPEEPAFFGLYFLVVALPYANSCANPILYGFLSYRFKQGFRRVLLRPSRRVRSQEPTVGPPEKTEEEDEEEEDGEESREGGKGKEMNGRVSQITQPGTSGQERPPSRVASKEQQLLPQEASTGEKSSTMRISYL
Chain of Somatostatin receptor type 1 (P30872 whole entry): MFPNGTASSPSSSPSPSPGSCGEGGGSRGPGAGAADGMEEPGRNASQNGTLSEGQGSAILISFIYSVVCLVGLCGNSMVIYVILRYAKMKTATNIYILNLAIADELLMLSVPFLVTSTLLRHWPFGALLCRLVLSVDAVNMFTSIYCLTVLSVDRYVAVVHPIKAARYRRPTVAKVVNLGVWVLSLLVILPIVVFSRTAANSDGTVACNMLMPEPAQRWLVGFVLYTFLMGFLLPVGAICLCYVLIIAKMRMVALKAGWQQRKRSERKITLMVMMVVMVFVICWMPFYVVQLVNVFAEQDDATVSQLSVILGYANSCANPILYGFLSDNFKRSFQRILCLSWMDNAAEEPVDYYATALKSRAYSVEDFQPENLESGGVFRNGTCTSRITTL

In the case of `CC(C)NCc1ccc(C[C@@H]2NC(=O)[C@@H](Cc3c[nH]c4ccccc34)NC(=O)[C@@H]3CCC(=O)NCCCC[C@H](NC(=O)[C@H](Cc4ccccc4)NC(=O)[C@H]([C@@H](C)O)NC2=O)C(=O)N[C@@H](CO)C(=O)N[C@H](C(N)=O)CSSC[C@H](NC(=O)[C@@H](N)Cc2ccc(O)cc2)C(=O)N[C@@H](CCCCN)C(=O)N[C@@H](Cc2ccccc2)C(=O)N3)cc1`, the IC50 (commonly the point on the concentration scale where inhibition reaches its midpoint) in assay [1] is greater than 1 µM; in assay [2], greater than 1 µM; in assay [3], greater than 1 µM; in assay [4] it was greater than 1 µM; in assay [5], 0.181 µM.
For `CC(C)NCc1ccc(C[C@H]2C(=O)N[C@@H]([C@@H](C)O)C(=O)N[C@@H](Cc3ccc(O)c(I)c3)C(=O)N[C@H]3CCCCCCNC(=O)CC[C@H](NC(=O)[C@H](Cc4ccccc4)NC(=O)[C@H](CCCCN)NC(=O)[C@@H](N)CSSC[C@@H](C(=O)O)NC(=O)[C@H](CO)NC3=O)C(=O)N[C@H](Cc3c[nH]c4ccccc34)C(=O)N2C)cc1`, the concentration for half-maximal inhibition (IC50) is greater than 1 µM in assay [1]; greater than 1 µM in assay [2]; 0.611 µM in assay [3]; greater than 1 µM in assay [4]; 0.046 µM in assay [5].
As to `CC(C)NCc1ccc(C[C@@H]2NC(=O)[C@@H](Cc3c[nH]c4ccccc34)NC(=O)[C@@H]3CCC(=O)NCCC(=O)NCCC[C@H](NC(=O)[C@H](Cc4ccccc4)NC(=O)[C@H]([C@@H](C)O)NC2=O)C(=O)N[C@@H](CO)C(=O)N[C@H](C(=O)O)CSSC[C@H](NC(=O)[C@@H](N)Cc2ccc(O)cc2)C(=O)N[C@@H](CCCCN)C(=O)N[C@@H](Cc2ccccc2)C(=O)N3)cc1`, the IC50 in assay [1] was greater than 1 µM; in assay [2], greater than 1 µM; in assay [3] it was greater than 1 µM; in assay [4] it was greater than 1 µM; in assay [5] it was 0.064 µM.
Turning to `CC(C)NCc1ccc(C[C@@H]2NC(=O)[C@@H](Cc3c[nH]c4ccccc34)NC(=O)[C@@H]3CCC(=O)NCCCC(=O)NCCCC[C@H](NC(=O)[C@H](Cc4ccccc4)NC(=O)[C@H]([C@@H](C)O)NC2=O)C(=O)N[C@@H](CO)C(=O)N[C@H](C(=O)O)CSSC[C@H](NC(=O)[C@@H](N)Cc2ccc(O)cc2)C(=O)N[C@@H](CCCCN)C(=O)N[C@@H](Cc2ccccc2)C(=O)N3)cc1`, the half-maximal inhibitory concentration (IC50) is greater than 1 µM in assay [1]; greater than 1 µM in assay [2]; greater than 1 µM in assay [3]; greater than 1 µM in assay [4]; 0.274 µM in assay [5].
As for `CC(C)NCc1ccc(C[C@H]2C(=O)N[C@@H]([C@@H](C)O)C(=O)N[C@@H](Cc3ccc(O)c(I)c3)C(=O)N[C@H]3CCCCNC(=O)CC[C@H](NC(=O)[C@H](Cc4ccccc4)NC(=O)[C@H](CCCCN)NC(=O)[C@@H](N)CSSC[C@@H](C(=O)O)NC(=O)[C@H](CO)NC3=O)C(=O)N[C@H](Cc3c[nH]c4ccccc34)C(=O)N2C)cc1`, the IC50 was greater than 1 µM in assay [1]; 0.254 µM in assay [2]; greater than 1 µM in assay [3]; greater than 1 µM in assay [4]; 0.014 µM in assay [5].
With `CC(C)NCc1ccc(C[C@@H]2NC(=O)[C@@H](Cc3c[nH]c4ccccc34)NC(=O)[C@@H]3CCC(=O)NCCCC[C@H](NC(=O)[C@H](Cc4ccc(O)cc4)NC(=O)[C@H]([C@@H](C)O)NC2=O)C(=O)N[C@@H](CO)C(=O)N[C@H](C(N)=O)CSSC[C@H](N)C(=O)N[C@@H](CCCCN)C(=O)N[C@@H](Cc2ccccc2)C(=O)N3)cc1`, the IC50 in assay [1] was greater than 1 µM; in assay [2], greater than 1 µM; in assay [3], greater than 1 µM; in assay [4], greater than 1 µM; in assay [5], 0.018 µM.
For `CC(C)NCc1ccc(C[C@@H]2NC(=O)[C@@H](Cc3c[nH]c4ccccc34)NC(=O)[C@@H]3CCC(=O)NCCC(=O)NCC[C@H](NC(=O)[C@H](Cc4ccccc4)NC(=O)[C@H]([C@@H](C)O)NC2=O)C(=O)N[C@@H](CO)C(=O)N[C@H](C(=O)O)CSSC[C@H](NC(=O)[C@@H](N)Cc2ccc(O)cc2)C(=O)N[C@@H](CCCCN)C(=O)N[C@@H](Cc2ccccc2)C(=O)N3)cc1`, the IC50 in assay [1] is greater than 1 µM; in assay [2], greater than 1 µM; in assay [3], greater than 1 µM; in assay [4], greater than 1 µM; in assay [5] it was 0.074 µM.
For `CC(C)NCc1ccc(C[C@H]2C(=O)N[C@@H]([C@@H](C)O)C(=O)N[C@@H](Cc3ccc(O)c(I)c3)C(=O)N[C@@H]3CCCCCCNC(=O)CC[C@H](NC(=O)[C@H](Cc4ccccc4)NC(=O)[C@H](CCCCN)NC(=O)[C@@H](N)CSSC[C@@H](C(=O)O)NC(=O)[C@H](CO)NC3=O)C(=O)N[C@H](Cc3c[nH]c4ccccc34)C(=O)N2C)cc1`, the concentration for half-maximal inhibition (IC50) was greater than 1 µM in assay [1]; greater than 1 µM in assay [2]; 0.215 µM in assay [3]; greater than 1 µM in assay [4]; 0.62 µM in assay [5].
As for `CC(C)NCc1ccc(C[C@@H]2NC(=O)[C@@H](Cc3c[nH]c4ccccc34)NC(=O)[C@@H](NC(=O)[C@@H](N)Cc3ccccc3)CCC(=O)NCCCC[C@@H](C(=O)N[C@@H](CO)C(=O)O)NC(=O)[C@H](Cc3ccccc3)NC(=O)[C@H]([C@@H](C)O)NC2=O)cc1`, the IC50 in assay [1], in assay [2], in assay [3], in assay [4] and in assay [5] was greater than 1 µM throughout.
With `CC(C)NCc1ccc(C[C@@H]2NC(=O)[C@@H](Cc3c[nH]c4ccccc34)NC(=O)[C@@H]3CCC(=O)NCCCC(=O)NCCC[C@H](NC(=O)[C@H](Cc4ccccc4)NC(=O)[C@H]([C@@H](C)O)NC2=O)C(=O)N[C@@H](CO)C(=O)N[C@H](C(=O)O)CSSC[C@H](NC(=O)[C@@H](N)Cc2ccc(O)cc2)C(=O)N[C@@H](CCCCN)C(=O)N[C@@H](Cc2ccccc2)C(=O)N3)cc1`, the IC50 in assay [1] is greater than 1 µM; in assay [2] it was greater than 1 µM; in assay [3], greater than 1 µM; in assay [4] it was greater than 1 µM; in assay [5], 0.167 µM.
For the compound `CC(C)NCc1ccc(C[C@@H]2NC(=O)[C@@H](Cc3c[nH]c4ccccc34)NC(=O)[C@@H]3CCC(=O)NCCCC[C@H](NC(=O)[C@H](Cc4ccccc4)NC(=O)[C@H]([C@@H](C)O)NC2=O)C(=O)N[C@@H](CO)C(=O)N[C@H](C(=O)O)CSSC[C@H](NC(=O)[C@@H](N)Cc2ccc(O)c(I)c2)C(=O)N[C@@H](CCCCN)C(=O)N[C@@H](Cc2ccccc2)C(=O)N3)cc1`, the IC50 was greater than 1 µM in assay [1]; greater than 1 µM in assay [2]; greater than 1 µM in assay [3]; greater than 1 µM in assay [4]; 0.089 µM in assay [5].
Regarding `CC(C)NCc1ccc(C[C@@H]2NC(=O)[C@@H](Cc3c[nH]c4ccccc34)NC(=O)[C@@H]3CCC(=O)NCCCC(=O)NCC[C@H](NC(=O)[C@H](Cc4ccccc4)NC(=O)[C@H]([C@@H](C)O)NC2=O)C(=O)N[C@@H](CO)C(=O)N[C@H](C(=O)O)CSSC[C@H](NC(=O)[C@@H](N)Cc2ccc(O)cc2)C(=O)N[C@@H](CCCCN)C(=O)N[C@@H](Cc2ccccc2)C(=O)N3)cc1`, the IC50 was greater than 1 µM in assay [1]; greater than 1 µM in assay [2]; greater than 1 µM in assay [3]; greater than 1 µM in assay [4]; 0.061 µM in assay [5].
Take `CC(C)NCc1ccc(C[C@@H]2NC(=O)C(Cc3c[nH]c4ccccc34)NC(=O)[C@H](Cc3ccccc3)NC(=O)[C@@H](Cc3ccccc3)NC(=O)[C@H](NC(=O)[C@@H](N)Cc3ccc(O)cc3)CSSC[C@@H](C(=O)O)NC(=O)[C@@H]([C@@H](C)O)NC(=O)[C@H](Cc3ccccc3)NC(=O)[C@@H]([C@@H](C)O)NC2=O)cc1` (stereo in doubt): the half-inhibitory concentration (IC50) is greater than 1 µM in assay [1], 0.445 µM in assay [2], greater than 1 µM in assay [3] and 0.72 µM in assay [5].
